The subject of one experiment is DU-145. The experiment in a line: Growth inhibition of human DU145 cells after 96 hrs by trypan blue exclusion assay. It counts as functional. The settings on record: DU-145, 96 h.
For a further experiment, the system named is K562. Briefly: Growth inhibition of human K562 cells expressing p210Bcr/Abl after 96 hrs by trypan blue exclusion assay. It counts as functional, cell-based. The settings on record: K562, 96 h. In a few lines: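 K562 cells were kept in RPMI with 10% FBS and penicillin–streptomycin at 37 °C under 5% CO2. Cells were seeded at 1 × 10^5 cells/mL with a range of compound concentrations, using DMSO as the negative control. After 96 h, viability was counted by Trypan blue exclusion and expressed as percent of DMSO control to derive GI50.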

Results on 62 molecules are retold here after ChEMBL document CHEMBL1240409, “Design, synthesis and evaluation of (E)-alpha-benzylthio chalcones as novel inhibitors of BCR-ABL kinase” (Bioorg Med Chem, 2010).

By GI50 is commonly meant the concentration giving 50% growth inhibition. Read a low GI50 as more potent growth inhibition.

As to `O=C(/C(=C\c1ccc(O)c([N+](=O)[O-])c1)SCc1ccc(Br)cc1)C1CCNC1` (centres undefined), the concentration for 50% growth inhibition (GI50) with DU-145 and in the experiment on K562 was > 100 µM in each case.
On to `O=C(O)c1cc(/C=C(/Sc2ccc(Br)cc2)C(=O)c2c(F)c(F)c(F)c(F)c2F)ccc1O`, for which the GI50 in the experiment with DU-145 and in the experiment with K562 was 25 µM each time.
Regarding `O=C(/C(=C\c1ccccc1OCc1ccccc1)SCc1ccc(F)cc1)c1ccc(Cl)cc1`, the GI50 with DU-145 and in the experiment with K562 was 1 µM in each case.
For `CSc1ccc(/C=C(/SCc2ccc(C)cc2)C(=O)c2ccc(Br)cc2)cc1`, the GI50 with DU-145 was > 100 µM; in the experiment on K562, 10 µM.
Take `COc1cc(OC)c(/C=C(\C(=O)c2ccc(Br)cc2)S(=O)(=O)c2ccc(Br)cc2)c(OC)c1`: the GI50 with DU-145 and with K562 was > 100 µM in each case.
With `Cc1ccc(S/C(=C/c2ccc(Cl)cc2)C(=O)c2ccc(Br)cc2)cc1`, the GI50 in the experiment with DU-145 came out at 10 µM; in the experiment with K562, 1 µM.
With `COc1ccccc1/C=C(\C(=O)c1ccc(Cl)cc1)S(=O)(=O)Cc1ccc(Cl)c(Cl)c1`, the GI50 in the experiment with DU-145 and in the experiment with K562 was 1 µM in each case.
`Cc1ccc(/C=C(\C(=O)c2ccc(Br)cc2)S(=O)(=O)Cc2ccc(F)cc2)s1`: the concentration for 50% growth inhibition (GI50) in the experiment with DU-145 and in the experiment with K562 was 1 µM each time.
Take `COc1ccc(/C=C(/Sc2ccc(F)cc2)C(=O)c2ccc(OC)cc2)cc1`: the results for the concentration for 50% growth inhibition (GI50) with DU-145 and with K562 were 25 µM and 1 µM, respectively.
`Cc1ccc(CS/C(=C/c2cc(Cl)cc(Cl)c2)C(=O)c2ccc(Cl)cc2)cc1`: the GI50 with DU-145 and with K562 was 10 µM in each case.
For `O=C(/C(=C\c1c[nH]c2ccccc12)SCc1ccc(F)cc1)c1ccc(Cl)cc1`, the GI50 with DU-145 and in the experiment with K562 was 1 µM in each case.
On to `COc1cc(OC)c(/C=C(/Sc2ccc(C)cc2)C(=O)c2ccc(Cl)cc2)c(OC)c1`, for which the GI50 in the experiment with DU-145 was > 100 µM; with K562 it was 25 µM.
On to `O=C(/C(=C\c1ccc(F)cc1Cl)Sc1ccc(Br)cc1)c1ccc(Br)cc1`, for which the GI50 in the experiment on DU-145 and in the experiment with K562 was 1 µM each time.
As to `CCOc1ccc(/C=C(/SCc2ccc(C)cc2)C(=O)c2ccc(Cl)cc2)cc1OC`, the GI50 in the experiment with DU-145 and in the experiment on K562 was 25 µM in each case.
`CN(C)c1ccc(/C=C(/SCc2ccc(Cl)cc2Cl)C(=O)c2ccc(Cl)cc2)cc1`: the figures for the GI50 in the experiment with DU-145 and in the experiment with K562 were 50 µM and > 100 µM, respectively.
The matching figures for `Cc1ccc(CS(=O)(=O)/C(=C/c2sccc2C)C(=O)c2ccc(Cl)cc2)cc1`: 25 µM and 25 µM.
Consider `CN(C)c1ccc(/C=C(/SCc2ccccc2Cl)C(=O)c2ccc(Cl)cc2)cc1`, for which the GI50 in the experiment on DU-145 is > 100 µM; in the experiment on K562, 50 µM.
The matching figures for `Cc1ccc(S/C(=C/c2ccc(O)c([N+](=O)[O-])c2)C(=O)c2ccc(Cl)cc2)cc1`: 10 µM and 25 µM.
The like results for `CN(C)c1ccc(/C=C(/SCc2ccc(F)cc2)C(=O)c2ccc(Br)cc2)cc1` were, in that order, 50 µM and 1 µM.
In the case of `CCOc1ccc(/C=C(/SCc2ccc(F)cc2)C(=O)c2ccc(Cl)cc2)cc1OC`, the GI50 with DU-145 and with K562 was 1 µM throughout.
On to `O=C(/C(=C\c1ccc(O)cc1O)Sc1ccccc1Br)c1ccc(Cl)cc1`, for which the GI50 in the experiment on DU-145 and with K562 was 50 µM each time.
Turning to `Cc1ccc(CS/C(=C/c2sccc2C)C(=O)c2ccc(Cl)cc2)cc1`, the GI50 in the experiment on DU-145 and in the experiment with K562 was 10 µM in each case.
Take `Cc1ccc(C)c(/C=C(/SCc2ccc(F)cc2)C(=O)c2ccc(Br)cc2)c1`: the GI50 in the experiment on DU-145 worked out at 1 µM; with K562, 50 µM.
As to `COc1ccc(/C=C(\C(=O)c2ccc(Br)cc2)S(=O)(=O)c2ccc(Br)cc2)c(OC)c1`, the GI50 in the experiment on DU-145 and with K562 was 8 µM throughout.
For `Cc1ccc(CS/C(=C/c2ccc(C(=O)O)cc2)C(=O)c2ccc(Cl)c([N+](=O)[O-])c2)cc1`, the GI50 came to 10 µM in the experiment on DU-145 and 1 µM in the experiment with K562.
`CN(C)c1ccc(/C=C(\C(=O)c2ccc(Br)cc2)S(=O)(=O)Cc2ccc(F)cc2)cc1`: the GI50 with DU-145 and in the experiment on K562 was 50 µM in each case.
For the molecule `O=C(/C(=C\c1ccc(O)cc1O)SCc1ccc(Cl)cc1)c1ccc(Cl)cc1`, the 50% growth inhibitory concentration (GI50) with DU-145 and with K562 was 50 µM in each case.
`Cc1ccc(CS/C(=C/c2ccc(F)c([N+](=O)[O-])c2)C(=O)c2ccc(Cl)c([N+](=O)[O-])c2)cc1`: the GI50 is 1 µM in the experiment with DU-145 and < 1 µM with K562.
Turning to `O=C(/C(=C\c1ccc([N+](=O)[O-])c(O)c1)SCc1ccc(Br)cc1)C1CCNC1` (centres undefined), the GI50 in the experiment on DU-145 and with K562 was > 100 µM each time.
On to `COc1cc(OC)c(/C=C(/SCc2ccc(Cl)cc2)C(=O)c2ccc([N+](=O)[O-])cc2)c(OC)c1`, for which the figures for the GI50 in the experiment with DU-145 and with K562 were > 100 µM and 50 µM, respectively.
Consider `COc1ccc(/C=C(/Sc2ccc(Br)cc2)C(=O)c2ccc(Br)cc2)cc1`, for which the GI50 in the experiment with DU-145 was determined as 25 µM; in the experiment with K562, 1 µM.
As for `O=C(/C(=C\c1ccc([N+](=O)[O-])c(O)c1)S(=O)(=O)c1ccc(Br)cc1)c1c(F)c(F)c(F)c(F)c1F`, the GI50 with DU-145 and in the experiment with K562 was 1 µM in each case.
On to `O=C(C(=Cc1ccc(O)c([N+](=O)[O-])c1)SCc1ccc(Br)cc1)c1ccc([N+](=O)[O-])c(Cl)c1`, for which the GI50 in the experiment on DU-145 and with K562 was 1 µM each time.
On to `O=C(/C(=C\c1ccc(Cl)cc1)SCc1ccc(Cl)cc1)c1ccc(Br)cc1`, for which the figures for the GI50 in the experiment with DU-145 and with K562 were 10 µM and 1 µM, respectively.
On to `O=C(/C(=C\c1ccc(O)c([N+](=O)[O-])c1)SCc1ccc(Br)cc1)c1ccc([N+](=O)[O-])cc1`, for which the GI50 in the experiment with DU-145 and in the experiment on K562 was 10 µM in each case.
Take `O=C(/C(=C\c1ccc(Br)cc1)SCc1ccc(F)cc1)c1ccc(Cl)cc1`: the GI50 was 9 µM with DU-145 and 1 µM with K562.
As to `Cc1ccc(S(=O)(=O)/C(=C/c2ccc(C)s2)C(=O)c2ccc(Cl)cc2)cc1`, the GI50 in the experiment on DU-145 stood at 50 µM; with K562 it was 25 µM.
The matching figures for `O=C(/C(=C\c1cc(Cl)c(O)c(Cl)c1)S(=O)(=O)Cc1ccc(Br)cc1)c1ccc(Br)cc1`: 25 µM and 25 µM.
With `O=C(C(=Cc1ccc(I)cc1)S(=O)(=O)Cc1ccc(I)cc1)c1ccc(Br)cc1`, the GI50 was 20 µM in the experiment on DU-145 and > 50 µM with K562.
The matching figures for `Cc1cc(C)cc(/C=C(\C(=O)c2ccc(Br)cc2)S(=O)(=O)Cc2ccc(F)cc2)c1`: 10 µM and 10 µM.
For `COc1ccc(C=C(C(=O)c2ccc(OC)cc2)S(=O)(=O)Cc2ccc([N+](=O)[O-])cc2)cc1`, the 50% growth inhibitory concentration (GI50) in the experiment with DU-145 worked out at 25 µM; in the experiment on K562, 10 µM.
As for `CSc1ccc(/C=C(\C(=O)c2ccc(Br)cc2)S(=O)(=O)Cc2ccc(F)cc2)cc1`, the GI50 in the experiment with DU-145 was 50 µM; with K562 it was > 100 µM.
For `COc1ccc(/C=C(\C(=O)c2ccc(Cl)cc2)S(=O)(=O)c2ccc(C)cc2)cc1O`, the GI50 in the experiment with DU-145 and in the experiment with K562 was 1 µM in each case.
For `COc1ccc(C(=O)/C(=C\c2c(OC)cc(OC)cc2OC)Sc2ccc(F)cc2)cc1`, the GI50 in the experiment on DU-145 and in the experiment with K562 was 50 µM throughout.
On to `Cc1ccc(S/C(=C/c2ccc(-c3ccccc3)cc2)C(=O)c2ccc(Cl)cc2)cc1`, for which the GI50 worked out at 50 µM in the experiment on DU-145 and 25 µM in the experiment on K562.
On to `O=C(/C(=C\c1ccc(F)cc1F)Sc1ccc(Br)cc1)c1ccc(Cl)cc1`, for which the GI50 in the experiment with DU-145 and with K562 was 1 µM each time.
Consider `O=C(/C(=C\c1ccccc1OCc1ccccc1)SCc1ccc(F)cc1)c1ccc(Br)cc1`, for which the GI50 with DU-145 and in the experiment with K562 was 1 µM in each case.
As to `COc1ccccc1/C=C(\C(=O)c1ccc(Br)cc1)S(=O)(=O)c1ccc(C)cc1`, the GI50 in the experiment on DU-145 and in the experiment with K562 was 1 µM throughout.
For `Cc1cc(C)cc(/C=C(/SCc2ccc(Cl)cc2)C(=O)c2ccc(Cl)cc2)c1`, the GI50 in the experiment on DU-145 and with K562 was 10 µM throughout.
Turning to `Cc1ccc(S(=O)(=O)/C(=C/c2sccc2C)C(=O)c2ccc(Br)cc2)cc1`, the GI50 in the experiment on DU-145 and in the experiment with K562 was 25 µM throughout.
In the case of `O=C(/C(=C\c1ccc(Br)c([N+](=O)[O-])c1)Sc1ccc(Br)cc1)c1ccc(Br)cc1`, the GI50 with DU-145 and in the experiment with K562 was 1 µM throughout.
Take `CN(C)c1ccc(/C=C(/Sc2ccc(Br)cc2)C(=O)c2ccc(Cl)cc2)cc1`: the GI50 with DU-145 and in the experiment on K562 was > 100 µM throughout.
`O=C(/C(=C\c1ccc(O)c(C(=O)O)c1)SCc1ccc(Br)cc1)c1ccc(Br)cc1`: the GI50 in the experiment on DU-145 came to 10 µM; in the experiment with K562, 25 µM.
The matching figures for `Cc1ccsc1/C=C(\C(=O)c1ccc(Cl)cc1)S(=O)(=O)Cc1ccc(Cl)cc1`: 25 µM and 25 µM.
With `O=C(/C(=C\c1ccc(Cl)cc1)SCc1ccc(Br)cc1)c1ccccc1Cl`, the GI50 in the experiment on DU-145 came to 25 µM; in the experiment with K562, 1 µM.
Regarding `COc1ccc(S/C(=C/c2ccccc2OCc2ccccc2)C(=O)c2ccc(Cl)cc2)cc1`, the GI50 with DU-145 and in the experiment with K562 was 1 µM throughout.
For `Cc1ccc(S(=O)(=O)/C(=C/c2ccc(Cl)cc2)C(=O)c2ccc(Cl)cc2)cc1`, the GI50 with DU-145 and in the experiment on K562 was 1 µM throughout.
Consider `O=C(/C(=C\c1ccc(Cl)cc1)Sc1ccc(Br)cc1)c1ccc(Br)cc1`, for which the GI50 in the experiment with DU-145 and with K562 was 1 µM each time.
With `O=C(/C(=C\c1ccccc1O)Sc1ccccc1Br)c1ccc(Br)cc1`, the GI50 with DU-145 and in the experiment on K562 was 50 µM throughout.
Regarding `COc1ccccc1/C=C(/SCc1ccc(Cl)cc1)C(=O)c1ccc(Cl)cc1`, the 50% growth inhibitory concentration (GI50) with DU-145 and in the experiment with K562 was 1 µM throughout.
Regarding `Cc1ccc(CS/C(=C/c2ccc(O)c(O)c2O)C(=O)c2ccc(Cl)cc2)cc1`, the GI50 with DU-145 and in the experiment with K562 was 50 µM in each case.
As for `Cc1ccsc1/C=C(/SCc1ccc(Cl)cc1Cl)C(=O)c1ccc(Cl)cc1`, the GI50 in the experiment on DU-145 is 10 µM; in the experiment on K562, 50 µM.
